The target in test [1] is Sulfonylurea receptor 2, Kir6.2 (Homo sapiens) (UniProt Q14654+O60706). The test is described as follows: Hill Coefficient calculated by curve fitting of data to a single binding site model. In kind it is protein-complex assay. Summed up: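 Competition curves from displacement of 14 nM [3H]P1075 from canine cardiac P3 membranes (500–700 μg, 60 min, MgATP/vanadate/Mg2+ sucrose-Tris buffer pH 7.4, filtration read-out) were fitted to a single-site model to give the Hill coefficient.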

For test [2], the species on record is Rattus norvegicus. Kind of test: Inhibitory concentration against methoxamine-induced contractions in rat aorta. In kind it is functional, organism-based.
Test [3] is filed under the species Rattus norvegicus. Kind of test: Effective concentration required to increase time to the onset of contracture (TTC) in globally ischemic rat hearts. In kind it is functional.

In the case of `CC(N/C(=N\C#N)Nc1ccncc1)C(C)(C)C` (stereo not given) [PINACIDIL ANHYDROUS], the Hill coefficient in test [1] is 0.86. Moreover, the IC50 in test [2] (Rattus norvegicus, Aorta) was 59.6 nM. In test [3], this compound had an EC25 of 1200 nM.

Compound `C/N=C(\NC#N)Nc1ccc(C#N)cc1` had an IC50 in test [2] (Rattus norvegicus, Aorta) of 130000 nM. The compound also gave a 25% effect concentration (EC25) in test [3] of over 10000 nM.

Take `CC(/N=C(\NC#N)Nc1cccc(C#N)c1)C(C)(C)C` (stereo not given): in test [1], the Hill coefficient is 0.67. Besides, it took 190 nM to reach half-maximal inhibition in test [2] (Rattus norvegicus, Aorta) (IC50). In test [3], this compound had an EC25 of 1460 nM.

As to `CCC(C)(C)/N=C(\NC#N)Nc1ccc(C#N)cc1`, the Hill coefficient in test [1] was 0.99. In addition, the IC50 in test [2] (Rattus norvegicus, Aorta) was found to be 130 nM. For the same compound, in test [3], the EC25 was determined as 400 nM.

In the case of `CC(C)/N=C(\NC#N)Nc1ccc(C#N)cc1`, the Hill coefficient in test [1] is 0.81.

Turning to `CCC(C)(C)/N=C(\NC#N)Nc1ccc(I)c(N=[N+]=[N-])c1`, the Hill coefficient in test [1] is 0.82. In addition, the 25% effect concentration (EC25) in test [3] came out at 39 nM.

Consider `CCC(C)(C)/N=C(\NC#N)Nc1ccc(I)cc1`, for which, in test [1], the Hill coefficient is 0.76. Further, the 50% inhibitory concentration (IC50) in test [2] (Rattus norvegicus, Aorta) amounted to 1.4 nM. Besides, the EC25 in test [3] was 140 nM.

Regarding `CC1(C)Oc2ccc(C#N)cc2[C@H](N2CCCC2=O)[C@H]1O` (single isomer, unassigned), in test [1], the Hill coefficient was 1.5.

In turn, `CCC(C)(C)/N=C(\NC#N)Nc1ccc(S(=O)(=O)N2CCCCC2)cc1` came in with an IC50 in test [2] (Rattus norvegicus, Aorta) of over 30 nM. In test [3], this compound gave an EC25 of over 10000 nM.

`CC(C)(C)/N=C(\NC#N)Nc1ccc(C#N)cc1`: the Hill coefficient in test [1] is 1.15. In addition, in test [2] (Rattus norvegicus, Aorta), the midpoint of inhibition, the IC50, lay at 530 nM. The EC25 in test [3] amounted to 1380 nM.

For the compound `CC1(C)Oc2ccc(C#N)cc2[C@H](N2CCCC2=O)[C@H]1O` [(-)-CROMAKALIM], in test [2], half-maximal inhibition (IC50) required 6500 nM. This compound also displayed an EC25 in test [3] of over 30000 nM.

As for `CC(/N=C(\NC#N)Nc1ccc(C#N)cc1)C(C)(C)C` (stereo not given), the Hill coefficient in test [1] is 0.75. This compound gave an IC50 in test [2] (Rattus norvegicus, Aorta) of 30.3 nM. The concentration for an effect of 25% (EC25) in test [3] is 390 nM.

Turning to `CC1(C)Oc2ccc(C#N)cc2[C@H](N2CCCC2=O)[C@H]1O`, the Hill coefficient in test [1] was 1.06.

In test [2], `CC1(C)Oc2ccc(C#N)cc2[C@H](N2CCCC2=O)[C@H]1O` (single isomer, unassigned) [(-)-CROMAKALIM] yielded a half-maximal inhibitory concentration (IC50) of 40.1 nM. In test [3], the EC25 is on record as 2300 nM.

For `CCC(C)(C)/N=C(\NC#N)Nc1cccnc1`, in test [1], the Hill coefficient was 1.17. This compound showed an IC50 in test [2] (Rattus norvegicus, Aorta) of 4.4 nM. Further, the EC25 in test [3] is on record as 60 nM.

Consider `CC(/N=C(\NC#N)Nc1ccccc1)C(C)(C)C` (stereo not given), for which the Hill coefficient in test [1] was 1.04. This compound also yielded a half-inhibitory concentration (IC50) in test [2] (Rattus norvegicus, Aorta) of 980 nM. Further, the EC25 in test [3] came out at 1290 nM.

Turning to `CCC(C)(C)/N=C(\NC#N)Nc1cccc(S(=O)(=O)N2CCCCC2)c1`, in test [2] (Rattus norvegicus, Aorta), the half-inhibitory concentration (IC50) was found to be 12800 nM. In addition, the 25% effect concentration (EC25) in test [3] was over 10000 nM.

Consider `COc1ccc(Cl)cc1C(=O)NCCc1ccc(S(=O)(=O)NC(=O)NC2CCCCC2)cc1` [GLYBURIDE], for which the Hill coefficient in test [1] is 0.67.

The values are drawn from ChEMBL document CHEMBL1131338, “Binding of ATP-sensitive potassium channel (KATP) openers to cardiac membranes: correlation of binding affinities with cardioprotective and smooth muscle relaxing potencies” (J Med Chem, 1998).
